Data from ChEMBL document CHEMBL5257122, “Structure-Activity relationships of replacements for the triazolopyridazine of Anti-Cryptosporidium lead SLU-2633” (Bioorg Med Chem, 2023).

Assays:
Cryptosporidium parvum [1] = assay: Antiparasitic activity against Cryptosporidium parvum infected in human HCT-8 cells assessed as parasitic growth inhibition measured for 48 hrs by fluorescence microscopic analysis; type: functional, organism-based; settings: HCT-8, 48 h
Procedure, shortened: (§1)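 C. parvum Iowa isolate oocysts excysted (10 mM HCl, 10 min, 37 °C; then 2 mM sodium taurocholate in PBS, 10 min, 16 °C) and used to infect near-confluent HCT-8 monolayers. Compound added after 3 h, then 45 h more at 37 °C, 5% CO₂. Fixed, stained with fluorescein-Vicia villosa lectin (vacuoles) and Hoechst (nuclei), imaged and counted automatically. 9-point dose-response, ≥2 experiments, n=8 per dose.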

[2] = Dissociation constant, pKa of compound; type: physicochemical
Procedure, shortened: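 Basic pKa calculated in silico (CDD Vault, method of Lu et al.), not measured.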

[3] = Lipophilicity, logP of the compound; type: physicochemical; settings: octanol/water
Procedure, shortened: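 LogP calculated in silico (CDD Vault, method of Gedeck et al.) as an estimate of lipophilicity.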

[4] = molecular target: T1, Voltage-gated inwardly rectifying potassium channel KCNH2 (Homo sapiens, UniProt Q12809); assay: Displacement of [3H]-dofetilide from human ERG at 10 uM relative to control; type: toxicity
T1 sequence (Q12809 whole entry): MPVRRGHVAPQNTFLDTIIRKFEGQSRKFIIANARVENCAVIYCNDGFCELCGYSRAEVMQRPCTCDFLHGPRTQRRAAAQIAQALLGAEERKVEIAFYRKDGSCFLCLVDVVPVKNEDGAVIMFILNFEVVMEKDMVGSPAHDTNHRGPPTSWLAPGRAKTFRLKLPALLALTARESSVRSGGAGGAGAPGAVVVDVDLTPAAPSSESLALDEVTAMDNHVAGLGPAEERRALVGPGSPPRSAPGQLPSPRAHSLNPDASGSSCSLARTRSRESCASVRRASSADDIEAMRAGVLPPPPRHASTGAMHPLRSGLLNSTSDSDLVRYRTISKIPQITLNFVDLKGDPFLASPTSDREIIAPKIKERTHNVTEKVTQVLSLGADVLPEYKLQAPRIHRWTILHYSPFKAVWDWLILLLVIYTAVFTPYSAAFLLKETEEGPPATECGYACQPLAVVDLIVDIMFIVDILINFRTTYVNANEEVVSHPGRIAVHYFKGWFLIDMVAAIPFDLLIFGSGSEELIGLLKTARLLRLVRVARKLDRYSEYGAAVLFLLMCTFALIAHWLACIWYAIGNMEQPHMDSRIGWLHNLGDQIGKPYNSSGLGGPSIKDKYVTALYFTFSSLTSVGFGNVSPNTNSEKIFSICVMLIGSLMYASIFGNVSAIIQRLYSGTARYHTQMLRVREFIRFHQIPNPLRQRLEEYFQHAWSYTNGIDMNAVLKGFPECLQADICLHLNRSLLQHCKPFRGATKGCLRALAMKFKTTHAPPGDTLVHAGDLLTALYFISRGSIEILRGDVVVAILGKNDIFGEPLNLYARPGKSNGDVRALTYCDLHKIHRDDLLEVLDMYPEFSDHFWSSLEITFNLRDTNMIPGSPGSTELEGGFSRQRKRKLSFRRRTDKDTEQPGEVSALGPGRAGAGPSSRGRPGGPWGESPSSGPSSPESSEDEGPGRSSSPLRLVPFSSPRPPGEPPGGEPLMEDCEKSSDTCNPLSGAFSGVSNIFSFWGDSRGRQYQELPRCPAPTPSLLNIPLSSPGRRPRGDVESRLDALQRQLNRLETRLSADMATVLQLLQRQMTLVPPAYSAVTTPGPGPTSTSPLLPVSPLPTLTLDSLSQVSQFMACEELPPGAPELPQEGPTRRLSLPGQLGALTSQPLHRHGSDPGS
Procedure, shortened: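 Radioligand binding against human hERG potassium channel: % inhibition of [³H]-dofetilide binding by test compound at 10 μM.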

[5] = molecular target: T1, Voltage-gated inwardly rectifying potassium channel KCNH2; assay: Inhibition of hERG in CHO cells at 1 uM by automated patch clamp method relative to control; type: toxicity, cell-based
Procedure, shortened: (§2)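 hERG expressed in CHO cells, automated patch-clamp electrophysiology. Tail current inhibition measured at 1, 10 and 30 μM, each in duplicate, and reported as the average % inhibition.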

[6] = molecular target: T1, Voltage-gated inwardly rectifying potassium channel KCNH2; assay: Inhibition of hERG in CHO cells at 10 uM by automated patch clamp method relative to control; type: toxicity, cell-based; procedure, shortened: as §2
[7] = molecular target: T1, Voltage-gated inwardly rectifying potassium channel KCNH2; assay: Inhibition of hERG in CHO cells at 30 uM by automated patch clamp method relative to control; type: toxicity, cell-based; procedure, shortened: as §2
Cryptosporidium parvum [8] = assay: Antiparasitic activity against Cryptosporidium parvum assessed as reduction in parasitic growth; type: functional, organism-based; procedure, shortened: as §1
HCT-8 = assay: Cytotoxicity against human HCT-8 cells assessed as reduction in cell growth; type: functional

| Compound | EC50 (Cryptosporidium parvum [1]) | also measured |
| --- | --- | --- |
| O=C(Cc1ccc(Cl)c(Cl)c1)N1CCN(c2ccc3ccccc3n2)CC1 | 46 µM | – |
| O=C(Cc1ccc(Cl)c(Cl)c1)N1CCN(c2ccc3ncccc3n2)CC1 | 38 µM | – |
| Nc1nc2cc(N3CCN(C(=O)Cc4ccc(Cl)c(Cl)c4)CC3)ccc2s1 | 16 µM | – |
| O=C(Cc1ccc(Cl)c(Cl)c1)N1CCN(c2ccc3[nH]ncc3n2)CC1 | 28 µM | – |
| CC(C)(C)OC(=O)N1CCN(C(=O)Cc2ccc(Cl)c(Cl)c2)CC1 | > 50 µM | – |
| O=C(Nc1ccc(Cl)c(Cl)c1)N1CCN(c2ccccc2)CC1 | 20 µM | – |
| Cc1nc2cc(N3CCN(C(=O)Cc4ccc(Cl)c(Cl)c4)CC3)ccc2s1 | 14 µM | – |
| Cn1ncc2nc(N3CCN(C(=O)Cc4ccc(Cl)c(Cl)c4)CC3)ccc21 | > 50 µM | – |
| O=C(Cc1ccc(Cl)c(Cl)c1)N1CCN(c2ccc3nnc(-c4ccncc4)n3n2)CC1 | > 50 µM | – |
| O=C(Cc1ccc(Cl)c(Cl)c1)N1CCN(C2=Nn3cnnc3CC2)CC1 | 1.2 µM | pKa [2]: 4.4; logP [3]: 1.8; Activity [4]: 15%; inhibition (INH) [5]: 8.7%; inhibition (INH) [6]: 34%; inhibition (INH) [7]: 61% |
| O=C(Nc1ccc(Cl)c(Cl)c1)N1CCN(c2ccc3nnc(Cl)n3n2)CC1 | 12 µM | – |
| O=C(Nc1ccc(Cl)c(Cl)c1)N1CCN(c2cn3ccnc3cn2)CC1 | > 25 µM | – |
| O=C(Cc1ccc(Cl)c(Cl)c1)N1CCN(c2ccc3[nH]c(=O)sc3c2)CC1 | > 50 µM | – |
| O=C(Nc1ccc(Cl)c(Cl)c1)N1CCN(c2ccc3nccn3n2)CC1 | 16 µM | pKa [2]: 6.4; Activity [4]: 77% |
| O=C(Nc1nc2nc(N3CCN(C(=O)Cc4ccc(Cl)c(Cl)c4)CC3)ccc2s1)c1ccncc1 | 7.3 µM | – |
| Cc1cc(N2CCN(C(=O)Cc3ccc(Cl)c(Cl)c3)CC2)nn2cnnc12 | 61 µM | – |
| Cc1nc2nc(N3CCN(C(=O)Cc4ccc(Cl)c(Cl)c4)CC3)ccc2s1 | 18 µM | – |
| O=C(Cc1ccc(Cl)c(Cl)c1)N1CCN(c2ccc3c(cnn3Cc3ccccc3)n2)CC1 | 45 µM | – |
| Cc1nnc2ccc(N3CCN(C(=O)Nc4ccc(Cl)c(Cl)c4)CC3)nn12 | 26 µM | – |
| Nc1cn2nc(N3CCN(C(=O)Cc4ccc(Cl)c(Cl)c4)CC3)ccc2n1 | > 50 µM | – |
| Cc1nnc2ccc(N3CCN(C(=O)Cc4ccc(Cl)c(Cl)c4)CC3)nn12 | 30 µM | – |
| O=C(Cc1ccc(Cl)c(Cl)c1)N1CCN(c2ncccn2)CC1 | > 50 µM | – |
| O=C(Nc1ccc(Cl)cc1)N1CCN(c2ccc3nncn3n2)CC1 | – | EC50 (Cryptosporidium parvum [8]): 2.1 µM |

| Compound | EC50 (Cryptosporidium parvum [1]) | also measured |
| --- | --- | --- |
| O=C(Cc1ccc(Cl)c(Cl)c1)N1CCN(c2ccccn2)CC1 | > 50 µM | – |
| CC(=O)Oc1ccccc1C(=O)Nc1ncc([N+](=O)[O-])s1 [NITAZOXANIDE] | 3.7 µM | – |
| O=C(Nc1ccc(Cl)c(Cl)c1)N1CCN(c2ncc(C(F)(F)F)cn2)CC1 | > 25 µM | – |
| O=C(Nc1nc2nc(N3CCN(C(=O)Cc4ccc(Cl)c(Cl)c4)CC3)ccc2s1)c1ccccc1 | 2.9 µM | pKa [2]: 7.7; Activity [4]: 47% |
| O=C(Cc1ccc(Cl)c(Cl)c1)N1CCN(c2ccc3nnc(Cc4ccccc4)n3n2)CC1 | 16 µM | – |
| CCCCOC(=O)c1cn2nc(N3CCN(C(=O)Cc4ccc(Cl)c(Cl)c4)CC3)ccc2n1 | 23 µM | – |
| O=C(Cc1ccc(Cl)c(Cl)c1)N1CCN(c2ccc3nnc(Cl)n3n2)CC1 | 29 µM | – |
| O=C(Nc1ccc(Cl)c(Cl)c1)N1CCN(c2ccc3nnc(C(F)(F)F)n3n2)CC1 | 11 µM | – |
| Cc1nccc(N2CCN(C(=O)Cc3ccc(Cl)c(Cl)c3)CC2)n1 | > 50 µM | – |
| O=C(Cc1ccc(Cl)c(Cl)c1)N1CCN(c2ccc3nnc(-c4ccccc4)n3n2)CC1 | 15 µM | – |
| O=C(Cc1ccc(Cl)c(Cl)c1)N1CCN(c2ccn3nccc3n2)CC1 | 47 µM | – |
| O=C(Cc1ccc(Cl)c(Cl)c1)N1CCN(c2cc3ccncc3cn2)CC1 | 50 µM | – |
| CN(C)C(=O)c1cn2nc(N3CCN(C(=O)Cc4ccc(Cl)c(Cl)c4)CC3)ccc2n1 | 38 µM | – |
| O=C(Nc1nc2cc(N3CCN(C(=O)Cc4ccc(Cl)c(Cl)c4)CC3)ccc2s1)c1ccccc1 | 93 µM | – |
| Nc1nc2nc(N3CCN(C(=O)Cc4ccc(Cl)c(Cl)c4)CC3)ccc2s1 | 3.2 µM | pKa [2]: 5.9; Activity [4]: 34% |
| CNc1nccc(N2CCN(C(=O)Nc3ccc(Cl)c(Cl)c3)CC2)n1 | > 25 µM | – |
| CCOC(=O)c1cn2nc(N3CCN(C(=O)Cc4ccc(Cl)c(Cl)c4)CC3)ccc2n1 | 58 µM | – |
| O=C(Cc1ccc(Cl)c(Cl)c1)N1CCN(c2ccc3nn(Cc4ccccc4)cc3n2)CC1 | 7.8 µM | pKa [2]: 6.2; Activity [4]: 80% |
| O=C(Cc1ccc(Cl)c(Cl)c1)N1CCN(c2nccc(C(F)(F)F)n2)CC1 | > 50 µM | – |
| O=C(Cc1ccc(Cl)c(Cl)c1)N1CCN(c2ccccc2)CC1 | 42 µM | pKa [2]: 3; Activity [4]: 2% |
| O=C(Cc1ccc(Cl)c(Cl)c1)N1CCN(c2ccc3nnc(C(F)(F)F)n3n2)CC1 | 29 µM | – |
| O=C(Cc1ccc(Cl)c(Cl)c1)N1CCN(c2ccc3nc(C(=O)N4CCOCC4)cn3n2)CC1 | > 50 µM | – |
| O=C(Cc1ccc(Cl)c(Cl)c1)N1CCN(c2ncc([N+](=O)[O-])s2)CC1 | 20 µM | – |

| Compound | EC50 (Cryptosporidium parvum [1]) | also measured |
| --- | --- | --- |
| O=C(Cc1ccc(Cl)c(Cl)c1)N1CCN(c2ccc3nc[nH]c3c2)CC1 | 20 µM | – |
| O=C(Cc1ccc(Cl)c(Cl)c1)N1CCN(c2ccc3nccn3n2)CC1 | 63 µM | – |
| Nc1nnc2ccc(N3CCN(C(=O)Cc4ccc(Cl)c(Cl)c4)CC3)nn12 | 65 µM | – |
| O=C(Cc1ccc(Cl)c(Cl)c1)N1CCN(c2ccc3nnc(N4CCOCC4)n3n2)CC1 | 48 µM | – |
| O=C(Cc1ccc(Cl)c(Cl)c1)N1CCN(c2ccc3nnc(-c4ccnc(C(F)(F)F)c4)n3n2)CC1 | 6.1 µM | pKa [2]: 6; Activity [4]: 95% |
| O=C(Nc1ccc(Cl)c(Cl)c1)N1CCN(c2nc3ccccc3[nH]2)CC1 | 17 µM | – |
| O=C(Cc1ccc(Cl)c(Cl)c1)N1CCNCC1 | > 50 µM | – |
| O=C(Cc1ccc(Cl)c(Cl)c1)N1CCN(c2nc3ccccc3s2)CC1 | 36 µM | – |
| COc1ccc(N2CCN(C(=O)Cc3ccc(Cl)c(Cl)c3)CC2)nn1 | 57 µM | – |
| O=C(Cc1ccc(Cl)c(Cl)c1)N1CCN(c2ccc3cn[nH]c3c2)CC1 | 26 µM | – |
| O=C(Cc1ccc(Cl)c(Cl)c1)N1CCN(c2ccc(C(F)(F)F)nn2)CC1 | 49 µM | – |
| Cc1cc2nncn2nc1N1CCN(C(=O)Cc2ccc(Cl)c(Cl)c2)CC1 | 23 µM | – |
| Cc1cc2nncn2nc1N1CCN(C(=O)Nc2ccc(Cl)c(Cl)c2)CC1 | 25 µM | – |
| O=C(Cc1ccc(Cl)c(Cl)c1)N1CCN(c2ccc3nonc3c2)CC1 | 24 µM | – |
| O=C(Nc1ccc(Cl)c(Cl)c1)N1CCN(C2=Nn3cnnc3CC2)CC1 | 13 µM | logP [3]: 2.3 |
| O=C(Cc1ccc(Cl)c(Cl)c1)N1CCN(c2nc3ccccc3o2)CC1 | > 50 µM | – |
| O=C(Cc1ccc(Cl)c(Cl)c1)N1CCN(c2ccc3nncn3n2)CC1 | – | CC50 (HCT-8): > 100 µM; pKa [2]: 5.9; logP [3]: 3 |
| Cc1cc(N2CCN(C(=O)Nc3ccc(Cl)c(Cl)c3)CC2)nn2cnnc12 | 24 µM | – |
| O=C(Cc1ccc(Cl)c(Cl)c1)N1CCN(c2ccc3cc[nH]c3n2)CC1 | 30 µM | – |
| O=C(O)c1cn2nc(N3CCN(C(=O)Cc4ccc(Cl)c(Cl)c4)CC3)ccc2n1 | > 50 µM | – |
| Cc1cccc(N2CCN(C(=O)Cc3ccc(Cl)c(Cl)c3)CC2)n1 | 36 µM | – |
| O=C(Nc1ccc(Cl)c(Cl)c1)N1CCN(c2ccc3nncn3n2)CC1 | – | pKa [2]: 5.9; logP [3]: 4 |
